One assay concerns CFPAC-1. Put plainly: Cytotoxicity against human CFPAC-1 cells after 24 to 72 hrs by MTT assay. The class given is functional, cell-based. Summed up: (§1)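 Cells (from Kunming Medical University) seeded at 5 × 10^4 cells/mL, preincubated 24 h at 37 °C, then given graded concentrations of test chemical in DMSO; cisplatin as positive control. MTT staining after 24, 48 and 72 h, OD 492 nm versus negative control; IC50 = concentration giving 50% cell death, from concentration–viability plot.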

The subject of a further assay is Bacillus subtilis. Description: Antibacterial activity against Bacillus subtilis after overnight incubation by agar well diffusion assay. In kind it is functional.
The test system of another assay is Staphylococcus aureus. Put plainly: Antibacterial activity against Staphylococcus aureus ATCC 29213 after overnight incubation by agar well diffusion assay. The class given is functional. (In general: A growth-free zone around the sample is the usual read-out of agar diffusion tests.)
For another assay, the system named is B16. Description: Cytotoxicity against mouse B16 cells after 24 to 72 hrs by MTT assay. The class given is functional, cell-based. Summed up:
as §1
(Tetrazolium dyes change colour on reduction, which living cells bring about.)

In the next assay the test system is Micrococcus luteus. Put plainly: Antibacterial activity against Micrococcus luteus after overnight incubation by agar well diffusion assay. In kind it is functional.
Assay [1] can be described thus: Cytotoxicity against human MDA-MB-435S cells after 24 to 72 hrs by MTT assay. The class given is functional, cell-based. Summed up: as §1
For a further assay, the system named is HCT-116. Description: Cytotoxicity against human HCT116 cells after 24 to 72 hrs by MTT assay. In kind it is functional, cell-based. The method, boiled down: as §1
The next assay deals with ACHN. Put plainly: Cytotoxicity against human ACHN cells after 24 to 72 hrs by MTT assay. In kind it is functional, cell-based. Summed up: as §1

In brackets after ≈: the same amount, converted by molar mass.

Results on three compounds are retold here after ChEMBL document CHEMBL2163240, “Griseusins F and G, spiro-naphthoquinones from a tin mine tailings-derived alkalophilic Nocardiopsis species” (J Nat Prod, 2012).

With `CC(=O)C[C@]12C(=O)c3cccc(O)c3C(=O)[C@H]1[C@@]1(O[C@H](C)C[C@H](O)[C@H]1O)O[C@@H]1CC(=O)O[C@@H]12` [GRISEUSIN F], the IC50 with CFPAC-1 was determined as 640 nM; in the assay on B16, 430 nM; in assay [1], 820 nM; with HCT-116, 700 nM; in the assay on ACHN, 550 nM. Also, the minimal inhibitory concentration (MIC) was determined as 1.65 µg/mL (≈ 3.58 µM) with Bacillus subtilis, 0.91 µg/mL (≈ 1.98 µM) with Staphylococcus aureus and 1.27 µg/mL (≈ 2.76 µM) against Micrococcus luteus.
Turning to `O=C(O)c1cn(C2CC2)c2cc(N3CCNCC3)c(F)cc2c1=O` [CIPROFLOXACIN], the MIC with Bacillus subtilis was determined as 0.64 µg/mL (≈ 1.93 µM); in the assay with Staphylococcus aureus it was 0.28 µg/mL (≈ 0.845 µM); in the assay on Micrococcus luteus, 1.19 µg/mL (≈ 3.59 µM).
As for `CC(=O)C[C@]12C(=O)c3cccc(O)c3C(=O)[C@H]1[C@@]1(O[C@H](C)CC(=O)[C@H]1O)O[C@@H]1CC(=O)O[C@@H]12` [GRISEUSIN G], the IC50 was 420 nM in the assay on CFPAC-1; 370 nM in the assay with B16; 690 nM in assay [1]; 580 nM with HCT-116; 460 nM with ACHN. Besides, the minimum inhibitory concentration (MIC) was 1.33 µg/mL (≈ 2.9 µM) in the assay with Bacillus subtilis, 0.8 µg/mL (≈ 1.75 µM) with Staphylococcus aureus and 1.47 µg/mL (≈ 3.21 µM) against Micrococcus luteus.

In general, IC50 refers to the concentration at which inhibition is half-maximal. Higher therefore signals weaker potency in that assay. As usually defined, the MIC is the lowest concentration found to suppress growth. Low readings indicate a more susceptible organism, high ones a less susceptible organism.
